Screening data (PubChem BioAssay)
Only some compounds are listed: those with a hit (about 3.1% of all), similar ones and a draw of the others.
Cneo AK release: Cryptococcus neoformans lysis via adenylate kinase release | 360,000 compounds, 0.2% hits | lysis activity, % at 15 µM | C. neoformans lysis, adenylate kinase release luminescence, 4 h; normalised: neutral wells 0, clomiphene wells 100 | AID 651654;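 active means mean lysis activity across replicates of at least 80%, whatever share of replicates individually reach that level; inactive means mean lysis activity below 80%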
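Test system: log-phase Cryptococcus neoformans yeast cells. Input: 5 × 10^6 yeast cells/mL. Medium: fresh YPD growth medium. Doses: single dose. Incubation: static 4 h at 37 °C with compound, 1 h detection. Measured by: luminescent adenylate kinase detection reagent. Read-out: signal increase indicating cell lysis. Benchmarks: Clomiphene.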
Ecoli rRNA inh: inhibitors of bacterial rRNA selective over humanized ribosomes. E. coli WT GFP vs humanized-ribosome RFP mutants, fluorescence, 24 h; hits give low values; DMSO median 0, no signal -100. 350,000 compounds, 1.6% hits. GFP signal change (wild-type ribosome), % (test concentration not listed);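 active means significant combined selectivity score with lowered wild-type GFP, culture density cut under 30%, mutant RFP and density less affected; inactive means any of these conditions unmet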
HIV Env fusion: inhibitors of HIV Env-mediated cell fusion; HeLa-JRFL Env/CEM21 cell fusion, luciferase; inhibition, % at 12.3 µM; 360,000 compounds, 1.1% hits; AID 651610;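 active means mean replicate inhibition score of at least 50 and every replicate individually at or above 50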;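 further: 0% = plate neutral controls and 100% = maraviroc near 300 nM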
GSIS activator: GLuc luminescence reporter in INS-1E cells, primary screen for activators of glucose-dependent secretion of insulin; INS-1E GLuc reporter insulin secretion, 2-3 h; 370,000 compounds, 0.61% hits; activation, % at 16.6 µM;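 active means lowest replicate activation of at least 40%, so every replicate reaches that level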;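 further: 0% = median of neutral control wells and 100% = median of IBMX positive control wells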
F508del corr: correctors of CFTR F508del function in bronchial epithelial cells; 350,000 compounds, 0.36% hits; CFBE cells, YFP halide quenching; stimulated with forskolin plus potentiator P3; % fluorescence drop versus neutral controls; activity (quench increase), % at 7.58 µM;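 active means mean added fluorescence quench of at least 8% versus neutral control, with both replicates also reaching 8%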;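 further: cells transiently co-express mutant CFTR-F508del with the halide-sensitive YFP; corrector assay measuring rescue of mutant channel to the surface after 24 h compound exposure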
miR-122 sensor: miR-122 inhibition in Huh7 cells | Huh7 miR-122 Renilla luciferase sensor, 48 h; neutral wells = 0, positive control = 100 | activation (reporter increase), % at 12.5 µM | 340,000 compounds, 0.3% hits;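 active means mean replicate activation score at least 90 and every replicate individually at or above 90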;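 further: higher luciferase means less miR-122 activity so hits act as miR-122 inhibitors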
* marks the source's active call; other numbers are inactive results; [ ] = dose if it differs, or a comment.

CN(C)C(=O)c1ccc(-c2ccc([C@@H]3[C@H]4CN(C(=O)C5CCCC5)CCCCN4[C@H]3CO)cc2)cc1 was read as Cneo AK release -1.6, F508del corr -3.9 and miR-122 sensor -27.8[16.7 µM].
`c1ccc(CN2CCN(C3CCCSc4ccccc43)CC2)cc1` (centres undefined) gave Cneo AK release 4.9, Ecoli rRNA inh -30.5*, HIV Env fusion -125.7, GSIS activator -15.9 and F508del corr 3.4.
`Cc1ccc(S(=O)(=O)NCCCNS(=O)(=O)c2ccc(C)cc2)cc1` gave Cneo AK release -0.2, Ecoli rRNA inh -3.6, HIV Env fusion -2.8, GSIS activator -10.8, F508del corr 20.3* and miR-122 sensor 28.8.
Screening O=C(C[C@@H]1CC[C@@H]2[C@H](COC[C@H](O)CN2Cc2cccc(C(F)(F)F)c2)O1)NCc1ccccc1 returned Cneo AK release 96.8*, Ecoli rRNA inh -6.2, GSIS activator -15.4, F508del corr 2.6 and miR-122 sensor -1.0[16.7 µM].
Screening COc1ccccc1C#CC1=CC(=O)CC(C)(C)C1 returned Cneo AK release -1.3, Ecoli rRNA inh -22.6*, HIV Env fusion 14.6, GSIS activator 1.0, F508del corr -3.1 and miR-122 sensor -3.0.
`c1ccc2c(-c3csc(-c4ccncc4)n3)c[nH]c2c1` gave Cneo AK release -2.9, Ecoli rRNA inh -27.3*, HIV Env fusion -144.5, GSIS activator 2.5, F508del corr -9.0 and miR-122 sensor -5.5.
Screening CO[C@H]1CN(C)C(=O)c2cc(NC(C)=O)ccc2OC[C@H](C)N(S(=O)(=O)c2cn(C)cn2)C[C@H]1C returned Cneo AK release 0.0, Ecoli rRNA inh -0.5, HIV Env fusion 47.2[16.7 µM], GSIS activator 7.5 and F508del corr 0.7.
Screening CO[C@H]1CN(C)C(=O)c2cc(NS(=O)(=O)CC(F)(F)F)ccc2OC[C@H](C)N(CC2CCCCC2)C[C@@H]1C returned Cneo AK release 50.4, Ecoli rRNA inh -6.3, HIV Env fusion -23.3[16.7 µM], GSIS activator -7.7 and F508del corr -1.5.
For Cc1ccc(S(=O)(=O)Nc2ccc3c(c2)C(=O)N([C@H](C)CO)C[C@@H](C)[C@@H](CN(C)Cc2ccc(C(F)(F)F)cc2)OCCCC[C@@H](C)O3)cc1 the results were Cneo AK release 13.3, Ecoli rRNA inh 3.2, HIV Env fusion 68.5*[16.7 µM], GSIS activator -2.0, F508del corr 1.7 and miR-122 sensor -8.1[16.7 µM].
`COCCCNc1ccn2nc(-c3cccc(OCc4ccccc4)c3)cc2n1` gave Cneo AK release -19.8, Ecoli rRNA inh -25.5, HIV Env fusion -7.2 and F508del corr 1.7.
Screening CCN(CC)c1ccc(N)cc1S(=O)(=O)Nc1ccc(OC)cc1 returned Cneo AK release -0.7, Ecoli rRNA inh -0.9, HIV Env fusion 7.6, F508del corr 5.3 and miR-122 sensor 107.5*.
`S=C(Nc1ccc(Nc2ccccc2)cc1)Nc1ccccn1` gave Ecoli rRNA inh -32.2*, HIV Env fusion 32.9, GSIS activator 6.4, F508del corr -0.4 and miR-122 sensor -10.0.
`C[C@H](CO)N1C[C@H](C)[C@H](CN(C)C(=O)Nc2ccc(F)cc2)OCCCC[C@H](C)Oc2ccc(NC(=O)NC3CCCCC3)cc2C1=O` gave Cneo AK release 0.5, Ecoli rRNA inh -3.3, HIV Env fusion -16.2[16.7 µM], GSIS activator -11.4, F508del corr -0.4 and miR-122 sensor 3.7[16.7 µM].
For COc1ccccc1C(=O)NC(=S)/C=C1/N(C)c2ccccc2C1(C)C the results were Ecoli rRNA inh -28.9, GSIS activator -29.9 and F508del corr 10.0*.
O=[N+]([O-])c1ccc2nc(SCc3cn4ccccc4n3)[nH]c2c1 was read as Ecoli rRNA inh 1.9, HIV Env fusion 5.6 and GSIS activator 3.3.
`CC(=O)c1cccc(OCC(=O)Nc2cc(S(=O)(=O)N3CCOCC3)ccc2N2CCCC2)c1` gave Ecoli rRNA inh -2.2, HIV Env fusion -14.2, GSIS activator 7.6 and F508del corr 0.5.
`COc1ccc2c3c(n(C)c2c1)[C@H](CO)N(Cc1ccccc1OC)CC31CN(CC2CCOCC2)C1` gave Ecoli rRNA inh 2.9, GSIS activator -19.8 and F508del corr 1.2.
`CC(NCc1ccccc1Cl)C(=O)Nc1ccc(C#N)cc1` (centres undefined) gave Ecoli rRNA inh -29.1*, HIV Env fusion 10.9, GSIS activator -35.1, F508del corr 1.7 and miR-122 sensor 7.3.
Screening C[C@H](CO)N1C[C@H](C)[C@H](CN(C)C(=O)NC2CCCCC2)Oc2ccc(NC(=O)Nc3ccccc3)cc2C1=O returned Cneo AK release -0.3, Ecoli rRNA inh -8.6, GSIS activator -4.3, F508del corr 1.2 and miR-122 sensor -2.6[16.7 µM].
For CC(C)c1ccc(NC(=O)C[C@H]2CC[C@H]3[C@@H](COc4ccc(NC(=O)Nc5ccc(F)c(F)c5)cc4C(=O)N3C)O2)cc1 the results were Cneo AK release -5.1, HIV Env fusion 69.5*[16.7 µM], F508del corr -3.9 and miR-122 sensor -45.0[16.7 µM].
`O=C(Cn1ncc2c(=O)oc3ccccc3c21)N1CCC(N2CCCCC2)CC1` gave Cneo AK release -1.1, Ecoli rRNA inh 2.1, HIV Env fusion 74.4*, F508del corr 0.8 and miR-122 sensor -0.1.
Screening COc1ccc(Nc2cc(C)nc(NCc3ccccc3)n2)cc1 returned Cneo AK release -8.0, Ecoli rRNA inh -14.7, HIV Env fusion 71.0*, F508del corr 2.4 and miR-122 sensor -10.8.
`c1ccc(COc2cccc(-c3cc4nc(NCc5cccs5)ccn4n3)c2)cc1` gave Cneo AK release 11.5, Ecoli rRNA inh -28.1*, GSIS activator -11.3, F508del corr -0.3 and miR-122 sensor -4.7.
Cc1ccc(S(=O)(=O)N(CC(=O)Nc2ccc(F)cc2)C(=O)N2CCN(C)CC2)cc1 was read as Cneo AK release -0.1, Ecoli rRNA inh 6.3, HIV Env fusion -1.5, GSIS activator 14.3, F508del corr -2.4 and miR-122 sensor -5.5.
COc1ccc(S(=O)(=O)Nc2ccccc2C(=O)Nc2nc(-c3ccc(F)cc3)cs2)cc1OC was read as HIV Env fusion 65.8* and GSIS activator -35.3.
CCn1cc(SCC(=O)NCc2ccc3c(c2)OCO3)c2ccccc21 was read as Cneo AK release -0.6, Ecoli rRNA inh -8.6, HIV Env fusion 66.8* and F508del corr 0.4.
